Reference: ChEMBL document CHEMBL1177712, “Synthesis and characterization of in vitro and in vivo profiles of hydroxybupropion analogues: aids to smoking cessation” (J Med Chem, 2010)
Active and inactive are the calls of the source.

What was measured:
Mus musculus [1] = experiment: Smoke cessation activity in sc dosed ICR mouse assessed as inhibition of nicotine-induced antinociception administered 15 mins before nicotine challenge measured after 5 mins of nicotine infusion by tail-flick assay; type: functional, organism-based
Procedure, shortened: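 Radiant-heat tail-flick latency was read 5 min later (10 s cutoff; baseline 2–4 s) and expressed as %MPE. AD₅₀ came from at least four doses, with at least 8 mice per dose.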

Mus musculus [2] = experiment: Smoke cessation activity in sc dosed ICR mouse assessed as inhibition of nicotine-induced increase in locomotor activity administered 15 mins before nicotine challenge measured after 5 mins of nicotine infusion; type: functional, organism-based
[3] = molecular target: Neuronal acetylcholine receptor; alpha4/beta2 (Homo sapiens, UniProt P17787+P43681); experiment: Agonist activity at alpha4beta2 nicotinic receptor in human SH-EP1 cells assessed as induction of radiolabeled Rb+ influx at 0.005 to 100 uM by liquid scintillation counting; type: functional, cell-based
Procedure, shortened: (§1)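 Cells were labelled with ⁸⁶Rb⁺ for at least 4 h, then exposed for 5 min in efflux buffer (pH 7.4) to test ligand alone at ~5 nM to 100 μM. The lines were TE671/RD (muscle α1β1γδ), SH-SY5Y (α3β4*) and transfected SH-EP1-hα4β2 or -hα4β4. Efflux was Cerenkov-counted. Non-specific efflux was subtracted, and results were normalized to specific efflux from carbamylcholine (1 mM; 3 mM for SH-SY5Y).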

Mus musculus [4] = experiment: Smoke cessation activity in sc dosed ICR mouse assessed as inhibition of nicotine-induced antinociception administered 15 mins before nicotine challenge measured after 5 mins of nicotine infusion by hotplate assay; type: functional, organism-based
Procedure, shortened: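 Male ICR mice (20–25 g) were pretreated with saline or test drug 15 min before nicotine at 2.5 mg/kg sc. They were tested 5 min later on a 55 °C hot plate (40 s cutoff), and the result was expressed as %MPE. AD₅₀ came from at least four doses, with at least 8 mice per dose.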

Mus musculus [5] = experiment: Smoke cessation activity in sc dosed ICR mouse assessed as inhibition of nicotine-induced hypothermia administered 15 mins before nicotine challenge measured after 30 mins of nicotine infusion; type: functional, organism-based
Procedure, shortened: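 Male ICR mice (20–25 g) were pretreated with test drug or saline 15 min before nicotine at 2.5 mg/kg sc. Rectal temperature was taken before and 30 min after nicotine, and the change was calculated. Room temperature was 21–24 °C. AD₅₀ came from at least four doses, with at least 8 mice per dose.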

[6] = molecular target: T1, Neuronal acetylcholine receptor; alpha4/beta4 (Homo sapiens, UniProt P30926+P43681); experiment: Agonist activity at alpha4beta4 nicotinic receptor in human SH-EP1 cells assessed as induction of radiolabeled Rb+ influx at 0.005 to 100 uM by liquid scintillation counting; type: functional, cell-based; procedure, shortened: as §1
T1 sequence (P30926 whole entry): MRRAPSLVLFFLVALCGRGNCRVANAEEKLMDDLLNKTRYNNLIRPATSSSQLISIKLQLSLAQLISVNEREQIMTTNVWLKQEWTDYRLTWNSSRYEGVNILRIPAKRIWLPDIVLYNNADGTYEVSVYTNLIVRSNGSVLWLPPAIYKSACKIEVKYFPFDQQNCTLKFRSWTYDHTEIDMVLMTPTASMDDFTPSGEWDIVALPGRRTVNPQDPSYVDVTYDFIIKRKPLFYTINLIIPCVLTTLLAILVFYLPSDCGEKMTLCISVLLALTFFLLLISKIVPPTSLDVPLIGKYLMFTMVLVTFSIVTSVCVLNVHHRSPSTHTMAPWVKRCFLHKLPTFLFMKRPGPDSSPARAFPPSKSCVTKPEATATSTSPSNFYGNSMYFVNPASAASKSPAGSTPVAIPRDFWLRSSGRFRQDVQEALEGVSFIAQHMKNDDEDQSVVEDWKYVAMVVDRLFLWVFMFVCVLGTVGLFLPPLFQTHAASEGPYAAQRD
T1 sequence (P43681 whole entry): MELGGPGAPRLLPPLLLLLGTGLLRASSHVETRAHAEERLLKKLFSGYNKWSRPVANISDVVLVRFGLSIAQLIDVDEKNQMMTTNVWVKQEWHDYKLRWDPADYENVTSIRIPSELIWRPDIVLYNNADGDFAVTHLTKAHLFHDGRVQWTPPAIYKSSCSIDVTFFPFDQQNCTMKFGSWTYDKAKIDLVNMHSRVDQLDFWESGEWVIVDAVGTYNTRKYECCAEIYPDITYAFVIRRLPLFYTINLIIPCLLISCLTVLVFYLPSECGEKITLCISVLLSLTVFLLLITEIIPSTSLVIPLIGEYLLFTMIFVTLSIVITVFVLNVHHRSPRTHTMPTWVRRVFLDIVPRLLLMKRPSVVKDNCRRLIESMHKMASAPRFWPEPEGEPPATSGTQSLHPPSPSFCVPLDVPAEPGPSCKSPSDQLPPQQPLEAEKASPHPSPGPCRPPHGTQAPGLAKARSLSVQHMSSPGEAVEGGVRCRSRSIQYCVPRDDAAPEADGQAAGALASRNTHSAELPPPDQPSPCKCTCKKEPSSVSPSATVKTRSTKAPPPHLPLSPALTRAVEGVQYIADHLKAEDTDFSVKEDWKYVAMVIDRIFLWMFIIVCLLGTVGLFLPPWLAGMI

Mus musculus [7] = experiment: Toxicity in sc dosed ICR mouse assessed occurrence of sedation; type: organism-based; details: in vivo
Mus musculus [8] = experiment: Toxicity in sc dosed ICR mouse assessed occurrence of convulsion; type: organism-based; details: in vivo
[9] = molecular target: Acetylcholine receptor; alpha1/beta1/delta/gamma (Homo sapiens, UniProt P02708+P07510+P11230+Q07001); experiment: Antagonist activity at alpha-1-beta-1-gamma-delta nicotinic receptor in human TE671 cells assessed as inhibition varbamylcholine-induced radiolabeled Rb+ influx at by liquid scintillation counting; type: functional, cell-based, TE-671
Acetylcholine receptor; alpha1/beta1/delta/gamma, sequence (P02708 whole entry): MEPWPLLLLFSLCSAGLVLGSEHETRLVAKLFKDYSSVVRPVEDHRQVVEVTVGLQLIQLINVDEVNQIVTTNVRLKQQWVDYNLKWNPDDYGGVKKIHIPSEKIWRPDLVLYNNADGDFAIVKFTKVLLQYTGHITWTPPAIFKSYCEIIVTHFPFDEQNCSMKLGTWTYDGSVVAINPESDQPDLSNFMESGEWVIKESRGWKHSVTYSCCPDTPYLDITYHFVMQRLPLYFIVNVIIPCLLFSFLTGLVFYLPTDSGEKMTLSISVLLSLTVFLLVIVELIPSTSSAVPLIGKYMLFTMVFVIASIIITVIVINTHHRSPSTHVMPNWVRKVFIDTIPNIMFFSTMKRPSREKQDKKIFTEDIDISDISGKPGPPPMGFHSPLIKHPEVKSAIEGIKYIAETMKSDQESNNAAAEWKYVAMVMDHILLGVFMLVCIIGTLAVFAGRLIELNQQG
Acetylcholine receptor; alpha1/beta1/delta/gamma, sequence (P07510 whole entry): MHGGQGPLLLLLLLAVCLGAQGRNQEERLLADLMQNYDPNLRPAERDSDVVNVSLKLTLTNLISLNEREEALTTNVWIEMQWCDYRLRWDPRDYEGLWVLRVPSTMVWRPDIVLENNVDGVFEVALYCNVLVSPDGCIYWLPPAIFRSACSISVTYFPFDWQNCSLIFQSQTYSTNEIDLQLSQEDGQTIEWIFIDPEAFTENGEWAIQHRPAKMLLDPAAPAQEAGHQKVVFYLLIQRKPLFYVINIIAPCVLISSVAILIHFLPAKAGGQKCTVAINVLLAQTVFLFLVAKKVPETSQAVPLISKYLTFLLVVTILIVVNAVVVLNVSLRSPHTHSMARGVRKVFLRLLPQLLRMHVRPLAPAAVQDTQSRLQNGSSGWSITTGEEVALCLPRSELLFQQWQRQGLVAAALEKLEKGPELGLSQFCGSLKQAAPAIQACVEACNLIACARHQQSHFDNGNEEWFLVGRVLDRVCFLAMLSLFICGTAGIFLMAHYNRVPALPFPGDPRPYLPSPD
Acetylcholine receptor; alpha1/beta1/delta/gamma, sequence (P11230 whole entry): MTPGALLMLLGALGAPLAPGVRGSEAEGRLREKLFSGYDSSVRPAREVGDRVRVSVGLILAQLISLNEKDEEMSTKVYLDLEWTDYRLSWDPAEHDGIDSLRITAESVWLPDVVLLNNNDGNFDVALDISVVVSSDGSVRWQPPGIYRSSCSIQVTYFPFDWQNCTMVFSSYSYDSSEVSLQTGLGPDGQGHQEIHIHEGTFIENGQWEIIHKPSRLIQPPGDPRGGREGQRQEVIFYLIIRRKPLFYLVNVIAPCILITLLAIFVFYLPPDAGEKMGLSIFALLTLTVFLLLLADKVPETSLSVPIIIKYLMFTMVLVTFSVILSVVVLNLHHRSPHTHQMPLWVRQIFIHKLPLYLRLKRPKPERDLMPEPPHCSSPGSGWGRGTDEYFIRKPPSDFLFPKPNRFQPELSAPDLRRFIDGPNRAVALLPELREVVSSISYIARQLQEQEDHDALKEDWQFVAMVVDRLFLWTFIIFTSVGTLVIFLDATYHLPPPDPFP
Acetylcholine receptor; alpha1/beta1/delta/gamma, sequence (Q07001 whole entry): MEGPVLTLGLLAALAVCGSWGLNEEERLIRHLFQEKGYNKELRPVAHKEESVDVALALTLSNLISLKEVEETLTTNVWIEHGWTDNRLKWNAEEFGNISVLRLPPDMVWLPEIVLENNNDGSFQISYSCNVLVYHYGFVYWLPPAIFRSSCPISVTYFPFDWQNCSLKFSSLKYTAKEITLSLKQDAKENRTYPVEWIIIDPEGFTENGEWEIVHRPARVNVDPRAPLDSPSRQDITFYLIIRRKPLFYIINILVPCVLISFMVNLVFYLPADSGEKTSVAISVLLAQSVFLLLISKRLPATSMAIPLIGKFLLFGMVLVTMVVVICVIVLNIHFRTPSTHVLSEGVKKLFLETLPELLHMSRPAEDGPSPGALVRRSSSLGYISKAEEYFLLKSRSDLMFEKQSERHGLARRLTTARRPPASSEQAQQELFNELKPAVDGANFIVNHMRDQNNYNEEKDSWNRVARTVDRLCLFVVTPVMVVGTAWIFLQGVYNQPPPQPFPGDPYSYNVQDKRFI
Procedure, shortened: (§2)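 ⁸⁶Rb⁺-loaded human cells were given a 5-min efflux with carbamylcholine at EC₈₀–EC₉₀ plus graded test ligand. Non-specific efflux, taken with 100 μM mecamylamine or buffer, was subtracted. IC₅₀ came from a Hill fit of three independent experiments, with SEM given as a multiplication factor.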

[10] = molecular target: T1, Neuronal acetylcholine receptor; alpha4/beta4; experiment: Antagonist activity at alpha4beta4 nicotinic receptor in human SH-EP1 cells assessed as inhibition varbamylcholine-induced radiolabeled Rb+ influx at by liquid scintillation counting; type: functional, cell-based; procedure, shortened: as §2
SH-EP1 = experiment: Selectivity ratio of IC50 for alpha4beta2 nicotinic receptor in human SH-EP1 cells to IC50 for IC50 for human NET; type: cell-based
SH-SY5Y = experiment: Selectivity ratio of IC50 for alpha3beta4 nicotinic receptor in human SH-SY5Y cells to IC50 for IC50 for human NET; type: cell-based

Compound	IC50 (Mus musculus [1]) [mg/kg]	IC50 (Mus musculus [2]) [mg/kg]	Activity [3]	IC50 (Mus musculus [4]) [mg/kg]	IC50 (Mus musculus [5]) [mg/kg]	Activity [6]	Activity (Mus musculus [7])	Activity (Mus musculus [8])	IC50 [9] [µM]	IC50 [10] [µM]	Ratio IC50 (SH-EP1)	Ratio IC50 (SH-SY5Y)
C[C@@H]1NC(C)(C)CO[C@@]1(O)c1cccc(Br)c1	0.16	2.6	inactive	4.3	1.7	inactive	Non-toxic	Non-toxic	–	–	–	–
C[C@H]1NC(C)(C)CO[C@]1(O)c1cccc(Cl)c1	2.5	> 15	–	10.3	> 15	–	Non-toxic	Non-toxic	–	–	–	–
CC1NC(C)(C)COC1(O)c1ccccn1 (racemic)	–	–	inactive	–	–	inactive	Non-toxic	Non-toxic	> 100	> 100	–	–
CC1NC(C)(C)COC1(O)c1cc(Cl)cc(Cl)c1 (racemic)	> 15	1.9	inactive	> 15	> 15	inactive	Non-toxic	Non-toxic	–	–	4.5	–
COc1cccc([C@]2(O)OCC(C)(C)N[C@H]2C)c1	5.85	> 15	inactive	> 15	> 15	inactive	Non-toxic	Non-toxic	–	> 100	3.3	–
COc1ccc([C@]2(O)OCC(C)(C)N[C@H]2C)cc1	0.019	> 15	inactive	> 15	> 15	inactive	Non-toxic	Non-toxic	–	–	–	–
C[C@@H]1NC(C)(C)CO[C@@]1(O)c1cccc(F)c1	0.012	> 15	inactive	8.6	4.4	inactive	Non-toxic	Non-toxic	> 100	> 100	1.7	–
C[C@@H]1NC(C)(C)CO[C@@]1(O)c1cccc([N+](=O)[O-])c1	4.9	> 15	inactive	> 15	4.7	inactive	Non-toxic	Non-toxic	–	–	4	–
CC1NC(C)(C)COC1(O)c1cccnc1 (racemic)	–	–	inactive	–	–	inactive	Non-toxic	Non-toxic	> 100	> 100	–	–
C[C@@H]1NC(C)(C)CO[C@@]1(O)c1ccc(-c2ccccc2)cc1	0.021	> 15	–	> 15	> 15	–	Non-toxic	Non-toxic	–	–	–	–
CC(NC(C)(C)C)C(=O)c1cccc(Cl)c1 (racemic) [BUPROPION]	–	–	–	15	9.2	–	Non-toxic	Non-toxic	–	–	–	–
CC1NC(C)(C)COC1(O)c1ccc(Cl)c(Cl)c1 (racemic)	8.8	> 15	inactive	> 15	> 15	inactive	Non-toxic	Non-toxic	–	–	175	23
